Experiments:
[1] = system: MDA-MB-231 breast cancer cells; test: MTS cell proliferation/viability assay, MDA-MB-231; assay type: cell-based, Human; settings: for antiproliferative activity (in words): MDA-MB-231, 50 μM, 48 hours, MTS
Method in brief: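 MDA-MB-231 cells cultured in DMEM with 10% FBS and 1% penicillin/streptomycin at 37 °C, 5% CO2; seeded at 7 × 10^3 per well. Serum removed after 24 h, then test compound at 1–50 μM in DMSO (max 0.1%) for 48 h, with a solvent-only control. MTS reagent 4 h at 37 °C, OD 550 nm. Blank-subtracted values normalised to DMSO (100%); triplicates; IC50 by nonlinear regression.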

[2] = system: MCF-7 breast cancer cells; test: MTS cell proliferation assay, MCF-7; assay type: cell-based, human; settings: MCF-7, highest concentration tested 50 μM, 48 h
Method in brief: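 MCF-7 cells seeded at 7 × 10^3 per well; serum withdrawn after 24 h, then exposed 48 h to test compound at 10–50 μM in DMSO (max 0.1%), with a solvent-only control. MTS reagent added; absorbance read at 550 nm after 4 h at 37 °C. Blank-subtracted values normalised to DMSO control (100%); triplicates.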

[3] = system: MDA-MB-231 cells; test: Annexin V-FITC/PI apoptosis assay by flow cytometry; assay type: cell-based, Human; settings: 48 hours
Method in brief: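 MDA-MB-231 cells seeded at 1 × 10^5 per well in 6-well plates; 24 h after serum removal, exposed to test compound (20–40 μM) for 48 h against a 0.1% DMSO control. Trypsinised, washed in cold PBS, stained with Annexin V-FITC and PI (50 μg mL–1) in binding buffer for 20 min in the dark at 0 °C. Flow cytometry gated viable, early-apoptotic, late-apoptotic and necrotic fractions. 3 independent experiments; one-way ANOVA with Fisher's PLSD.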

[4] = system: VERO cells; test: Cytotoxicity against GFP-expressing VERO cells; assay type: cell-based, African Green Monkey; settings: 50 μg mL^–1 (158 μM for 2c, 139 μM for 3), 4 days
[5] = system: leukaemia, colon, renal and melanoma cancer cell lines; test: NCI anti-cancer screen, summary over cell line groups; assay type: cell-based; settings: read-out: IC50 values

SMILES | reduction of VERO cell viability [4] | antiproliferative activity (in words) [1] | other results
C[C@]1(NC(=O)CCl)C2CC[C@@]3(C)N=C(CCl)C1CC3C2 (stereo partly drawn) [Compound 2c, Exo-11-chloroacetamido-4,endo-11-dimethyl-2-chloromethyl-3-azatricyclo[5.3.1.0^4,9]undec-2-ene] | 84 % of control |  | MDA-MB-231 cell viability ([1]; at 20 μM): 90 % of control; antiproliferative activity (in words) [2]: no antiproliferative activities; increase of population of cells in early apoptosis ([3]; 20 μM): 21%; increase of population of cells in early apoptosis ([3]; 40 μM): 31%
COC(=O)/C=C1\C(=O)C=C2C3CC4CC(CCC4(C)N21)C3(C)NC(C)=O (stereo not shown) [Compound 3] | 77 % of control |  | IC50 [5]: < 10 µM
CC(=O)N[C@@]1(C)C2CC[C@@]3(C)N=C(CCl)C1CC3C2 (stereo partly drawn) [Compound 8, Exo-11-acetamido-4,endo-11-dimethyl-2-chloromethyl-3-azatricyclo[5.3.1.0^4,9]undec-2-ene] |  | lack of activity | 
CC(=O)N[C@@]1(C)C2CC[C@@]3(C)N[C@@H](CCl)C1CC3C2 (stereo partly drawn) [Compound 9, Exo-11-acetamido-4,endo-11-dimethyl-2-chloromethyl-3-azatricyclo[5.3.1.0^4,9]undecane] |  | lack of activity | 
COC(=O)C[C@H]1C(=O)C=C2C3CC4CC(CC[C@@]4(C)N21)[C@]3(C)NC(C)=O (stereo partly drawn) [Compound 10, Methyl(E)-[exo-11-acetylamino-9α,endo-11-dimethyl-2-oxo-1,2,4,5,5α,6,7,8,9,9α-decahydro-4,7-methanopyrrolo[1,2-a]-quinolin-1-ylidane]ethanoate] |  | lack of activity | 

Reference: article PMC6072216 (MedChemComm, 2017)
